Results as given in ChEMBL document CHEMBL3232904, “Discovery of novel quinoline carboxylic acid series as DGAT1 inhibitors” (Bioorg Med Chem Lett, 2014).
In brackets after ≈: the same amount, converted by molar mass.

Experiments:
[1] = biological target: T1, Sterol O-acyltransferase 2 (Homo sapiens, UniProt O75908); experiment: Inhibition of human ACAT2
T1 sequence (O75908 whole entry): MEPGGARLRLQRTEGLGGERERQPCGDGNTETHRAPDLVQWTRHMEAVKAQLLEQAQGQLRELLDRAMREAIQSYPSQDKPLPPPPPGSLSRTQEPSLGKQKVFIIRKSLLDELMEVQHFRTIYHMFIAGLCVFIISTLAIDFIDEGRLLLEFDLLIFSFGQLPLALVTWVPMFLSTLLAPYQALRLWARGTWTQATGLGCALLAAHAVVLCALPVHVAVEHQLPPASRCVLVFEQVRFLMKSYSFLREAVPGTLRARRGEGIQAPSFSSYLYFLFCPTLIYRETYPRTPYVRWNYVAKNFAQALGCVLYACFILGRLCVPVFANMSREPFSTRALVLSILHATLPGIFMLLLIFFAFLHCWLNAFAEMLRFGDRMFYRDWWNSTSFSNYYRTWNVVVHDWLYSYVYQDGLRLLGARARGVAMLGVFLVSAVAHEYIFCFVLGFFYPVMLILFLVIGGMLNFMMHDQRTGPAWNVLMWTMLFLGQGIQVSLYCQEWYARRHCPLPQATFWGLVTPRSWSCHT
Summary of the method: (§1)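 IC50 values are the average of at least two independent determinations.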

[2] = biological target: T2, Diacylglycerol O-acyltransferase 1 (Homo sapiens, UniProt O75907); experiment: Inhibition of human DGAT1
T2 sequence (O75907 whole entry): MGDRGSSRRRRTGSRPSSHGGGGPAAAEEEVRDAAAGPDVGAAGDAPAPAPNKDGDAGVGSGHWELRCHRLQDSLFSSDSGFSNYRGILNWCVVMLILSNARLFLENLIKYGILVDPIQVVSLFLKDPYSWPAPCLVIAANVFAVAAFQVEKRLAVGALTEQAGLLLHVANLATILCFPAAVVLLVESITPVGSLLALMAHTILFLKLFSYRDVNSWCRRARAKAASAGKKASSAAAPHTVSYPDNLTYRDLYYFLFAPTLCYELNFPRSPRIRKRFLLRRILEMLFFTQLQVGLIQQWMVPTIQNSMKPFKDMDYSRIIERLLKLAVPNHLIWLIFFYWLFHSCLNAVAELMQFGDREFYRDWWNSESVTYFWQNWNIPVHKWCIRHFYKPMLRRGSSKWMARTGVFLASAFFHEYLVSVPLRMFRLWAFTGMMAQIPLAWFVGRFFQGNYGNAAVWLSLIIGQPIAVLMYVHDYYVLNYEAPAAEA

[3] = biological target: T3, Diacylglycerol O-acyltransferase 2 (Homo sapiens, UniProt Q96PD7); experiment: Inhibition of human DGAT2
T3 sequence (Q96PD7 whole entry): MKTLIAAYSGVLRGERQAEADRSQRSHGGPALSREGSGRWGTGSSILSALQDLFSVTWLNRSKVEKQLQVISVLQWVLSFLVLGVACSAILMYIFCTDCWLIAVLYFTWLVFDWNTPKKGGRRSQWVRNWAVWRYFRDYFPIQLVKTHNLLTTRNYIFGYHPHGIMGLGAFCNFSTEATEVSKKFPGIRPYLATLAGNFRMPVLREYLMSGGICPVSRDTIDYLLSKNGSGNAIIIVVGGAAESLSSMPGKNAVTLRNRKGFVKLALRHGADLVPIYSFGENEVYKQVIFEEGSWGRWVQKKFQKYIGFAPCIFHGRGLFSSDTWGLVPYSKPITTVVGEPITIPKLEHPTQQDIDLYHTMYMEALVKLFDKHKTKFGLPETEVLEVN

[4] = Drug degradation in human plasma at 25 degC after 12 hrs; type: ADME, cell-free; settings: read-out: Drug degradation
Mus musculus [5] = experiment: Reduction of postprandial plasma triglyceride level in C57BL/6J mouse at 10 mg/kg, po administered 15 mins prior to corn oil bolus challenge measured after 2 hrs relative to vehicle-treated control; type: functional; set-up: scale not given: the % may be the effect or the level left
Summary of the method: (§2)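 Vehicle is 20% hydroxypropyl-β-cyclodextrin; compound or vehicle is given 15 min before time 0. Mice receive a 0.25 mL corn oil bolus at time 0. Terminal blood is taken by heart puncture at 120 min. Plasma TG is measured by an enzymatic colorimetric kit with absorbance read at 600 nm. Values are the mean ± SEM from eight studies, as % reduction versus vehicle.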

[6] = biological target: T4, Diacylglycerol O-acyltransferase 1 (Mus musculus, UniProt Q9Z2A7); experiment: Inhibition of mouse DGAT1; summary of the method: as §1
T4 sequence (Q9Z2A7 whole entry): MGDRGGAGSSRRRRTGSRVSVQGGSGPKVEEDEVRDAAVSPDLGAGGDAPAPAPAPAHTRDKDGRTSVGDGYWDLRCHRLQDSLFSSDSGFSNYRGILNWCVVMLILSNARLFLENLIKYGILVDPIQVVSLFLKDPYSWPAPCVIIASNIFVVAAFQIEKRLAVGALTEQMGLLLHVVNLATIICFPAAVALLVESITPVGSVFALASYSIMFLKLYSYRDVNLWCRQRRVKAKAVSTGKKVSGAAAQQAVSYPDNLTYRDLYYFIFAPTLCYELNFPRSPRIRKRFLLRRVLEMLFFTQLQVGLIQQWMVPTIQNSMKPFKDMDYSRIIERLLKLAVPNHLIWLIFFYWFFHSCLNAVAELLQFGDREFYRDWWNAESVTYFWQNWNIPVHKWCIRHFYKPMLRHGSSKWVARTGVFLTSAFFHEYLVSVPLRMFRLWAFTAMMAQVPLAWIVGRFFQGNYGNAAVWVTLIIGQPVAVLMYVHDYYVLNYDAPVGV

[7] = AUC in rat at 10 mg/kg, po; type: ADME, organism-based; set-up: dose 10 mg/kg, route oral; settings: plasma
[8] = Oral bioavailability in rat at 10 mg/kg; type: ADME, organism-based; settings: in vivo
[9] = Plasma protein binding in rat; type: ADME, cell-free; settings: read-out: PPB (converted)
[10] = Permeability across human Caco2 cells; type: ADME, cell-based; settings: Caco-2, read-out: permeability
[11] = Clearance in rat hepatocytes assessed per million cells; type: ADME, cell-based, Hepatocyte; settings: read-out: CLH
[12] = Half life in rat at 10 mg/kg, po; type: ADME, organism-based; set-up: dose 10 mg/kg, route oral; settings: in vivo
[13] = Clearance in human hepatocytes assessed per million cells; type: ADME, cell-based, Hepatocyte; settings: read-out: CLH
[14] = Solubility of the compound; type: physicochemical
[15] = Solubility of the compound at pH 7; type: physicochemical; settings: buffer
[16] = biological target: T5, Sterol O-acyltransferase 1 (Homo sapiens, UniProt P35610); experiment: Inhibition of human ACAT1; summary of the method: as §1
T5 sequence (P35610 whole entry): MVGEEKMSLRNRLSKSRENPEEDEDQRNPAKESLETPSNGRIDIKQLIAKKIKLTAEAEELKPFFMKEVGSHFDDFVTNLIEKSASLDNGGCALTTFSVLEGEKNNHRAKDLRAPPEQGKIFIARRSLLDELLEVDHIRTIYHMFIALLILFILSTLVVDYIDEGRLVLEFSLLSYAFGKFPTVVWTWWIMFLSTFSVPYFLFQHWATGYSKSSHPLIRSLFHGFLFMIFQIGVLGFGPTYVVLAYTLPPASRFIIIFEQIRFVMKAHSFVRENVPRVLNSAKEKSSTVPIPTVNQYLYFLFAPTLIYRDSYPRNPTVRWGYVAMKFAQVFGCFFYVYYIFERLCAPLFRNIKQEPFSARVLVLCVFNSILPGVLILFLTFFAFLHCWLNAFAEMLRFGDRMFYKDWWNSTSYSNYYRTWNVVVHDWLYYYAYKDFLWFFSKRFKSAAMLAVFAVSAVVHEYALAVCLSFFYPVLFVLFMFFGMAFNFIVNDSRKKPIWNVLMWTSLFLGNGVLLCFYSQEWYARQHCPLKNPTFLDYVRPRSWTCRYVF

Mus musculus [17] = experiment: Reduction of postprandial plasma triglyceride level in C57BL/6J mouse at 3 mg/kg, po administered 15 mins prior to corn oil bolus challenge measured after 2 hrs relative to vehicle-treated control; type: functional; set-up: scale not given: the % may be the effect or the level left; summary of the method: as §2
[18] = Metabolic stability in human plasma assessed as compound recovery at 25 degC after 6 days; type: ADME, cell-free; settings: read-out: Drug recovery
CYP1A1 = biological target: T6, CYP1A1 (Homo sapiens, UniProt P04798); experiment: Induction of CYP1A1 (unknown origin) at 30 uM; type: ADME; settings: read-out: FC
T6 sequence (P04798 whole entry): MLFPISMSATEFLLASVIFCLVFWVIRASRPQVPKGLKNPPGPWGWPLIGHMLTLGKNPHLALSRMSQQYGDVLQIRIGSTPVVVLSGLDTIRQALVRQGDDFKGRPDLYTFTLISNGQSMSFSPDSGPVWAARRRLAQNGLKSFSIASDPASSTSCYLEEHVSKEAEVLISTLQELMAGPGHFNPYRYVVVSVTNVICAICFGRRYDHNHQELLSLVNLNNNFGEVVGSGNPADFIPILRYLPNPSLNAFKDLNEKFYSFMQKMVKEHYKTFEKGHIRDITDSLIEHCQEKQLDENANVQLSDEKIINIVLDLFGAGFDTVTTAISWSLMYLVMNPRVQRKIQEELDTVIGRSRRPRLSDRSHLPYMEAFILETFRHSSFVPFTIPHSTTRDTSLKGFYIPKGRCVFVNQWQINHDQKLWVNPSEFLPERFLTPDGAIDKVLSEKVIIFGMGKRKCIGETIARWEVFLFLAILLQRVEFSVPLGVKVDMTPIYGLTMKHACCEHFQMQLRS

Plasma [19] = experiment: Metabolic stability in rat plasma at 25 degC; type: ADME, cell-free
Plasma [20] = experiment: Metabolic stability in mouse plasma at 25 degC; type: ADME, cell-free
Plasma [21] = experiment: Metabolic stability in human plasma at 25 degC; type: ADME, cell-free

| Structure (SMILES) | IC50 [2] | Activity (Mus musculus [5]) | IC50 [6] | AUC [7] | further results |
| --- | --- | --- | --- | --- | --- |
| O=C(O)C[C@H]1CC[C@H](c2ccc(-c3ccc4c(ccn4C(=O)Nc4ccccc4)c3)cc2)CC1 | 37 nM | -45% | – | – | IC50 [1]: 3000 nM; IC50 [3]: > 50000 nM; metabolised at 12 h [4]: 40% |
| O=C(O)C[C@H]1CC[C@H](c2ccc(-c3ccc4c(C(=O)Nc5ccccc5)c[nH]c4c3)cc2)CC1 | – | 23% | 284 nM | 1.3 µM·h | – |
| O=C(O)C[C@H]1CC[C@H](c2ccc(-c3ccc4c(c3)CCCN4C(=O)Nc3ccccc3)cc2)CC1 | – | -15% | 84 nM | 79 µM·h | – |
| O=C(O)C[C@H]1CC[C@H](c2ccc(-c3ccc4nc(Nc5ccccc5)ncc4c3)cc2)CC1 | – | – | > 10000 nM | – | – |
| O=C(O)C[C@H]1CC[C@H](c2ccc(-c3ccc4c(c3)CCN4C(=O)Nc3ccccc3)cc2)CC1 | – | -13% | 69 nM | 17 µM·h | bioavailability [8]: > 90%; metabolised at 12 h [4]: 20%; fraction unbound [9]: 0.002; Papp [10]: 17 ×10⁻⁶ cm/s; hepatocyte CLint [11]: 13 µL/min/1e6 cells; half-life [12]: 3 h; hepatocyte CLint [13]: 3 µL/min/1e6 cells; solubility [14]: 50 µM (≈ 22.7 µg/mL) |
| O=C(O)C[C@H]1CC[C@H](c2ccc(-c3ccc4c(C(=O)Nc5ccccc5)cccc4c3)cc2)CC1 | – | 0% | 8 nM | – | solubility [15]: 10 µM (≈ 4.64 µg/mL) |
| O=C(O)C[C@H]1CC[C@H](c2ccc(-c3ccc4c(C(=O)Nc5ccccc5)ccnc4c3)cc2)CC1 | 41 nM | -85% | 23 nM | 5 µM·h | Papp [10]: 54.2 ×10⁻⁶ cm/s; IC50 [16]: 4170 nM; solubility [14]: 50 µM (≈ 23.2 µg/mL) |
| O=C(O)C[C@H]1CC[C@H](c2ccc(-c3ccc4c(c3)C(=O)CCN4C(=O)Nc3ccccc3)cc2)CC1 | > 10000 nM | – | 1670 nM | – | – |
| O=C(O)C[C@H]1CC[C@H](c2ccc(-c3ccc4c(c3)NCCN4C(=O)Nc3ccccc3)cc2)CC1 | – | – | 4820 nM | – | – |
| Cc1cc(C(=O)NCCCCCc2ccccc2)c2ccc(-c3ccc([C@H]4CC[C@H](CC(=O)O)CC4)cc3)cc2n1 | – | – | 1.4 nM | 10 µM·h | Activity (Mus musculus [17]): -58% |
| O=C(O)C[C@H]1CC[C@H](c2ccc(-c3ccc4cc(C(=O)Nc5ccccc5)[nH]c4c3)cc2)CC1 | – | – | 1090 nM | – | – |
| O=C(O)C[C@H]1CC[C@H](c2ccc(-c3ccc4oc(Nc5ccccc5)nc4c3)cc2)CC1 | – | – | 3840 nM | – | – |
| Cc1cc(C(=O)Nc2ccccc2)c2ccc(-c3ccc(OCC(C)(C)C(=O)O)nc3)cc2n1 | – | – | 69 nM | 34 µM·h | IC50 [1]: 1550 nM; Activity (Mus musculus [17]): -91% |
| CN1CCN(C(=O)Nc2ccccc2)c2ccc(-c3ccc([C@H]4CC[C@H](CC(=O)O)CC4)cc3)cc2C1 | > 10000 nM | – | > 10000 nM | – | – |
| O=C(O)C[C@H]1CC[C@H](c2ccc(-c3ccc4nc(C(=O)Nc5ccccc5)[nH]c4c3)cc2)CC1 | – | – | > 5000 nM | – | – |
| O=C(O)C[C@H]1CC[C@H](c2ccc(-c3ccc4c(c3)OCCN4C(=O)Nc3ccccc3)cc2)CC1 | 65 nM | -52% | 40 nM | 58 µM·h | IC50 [1]: 9700 nM; IC50 [3]: > 10000 nM; fraction unbound [9]: 0.002; Papp [10]: 44.8 ×10⁻⁶ cm/s; hepatocyte CLint [11]: 9 µL/min/1e6 cells; remaining at 144 h [18]: 80%; fold induction at 30 µM (CYP1A1): 10; half-life [12]: 4 h; hepatocyte CLint [13]: 11 µL/min/1e6 cells; solubility [14]: 100 µM (≈ 47.1 µg/mL) |
| Cc1cc(C(=O)Nc2ccccc2)c2ccc(-c3ccc(OCC(C)(C)C(=O)O)[n+]([O-])c3)cc2n1 | 122 nM | – | 23 nM | – | IC50 [1]: 13300 nM; Activity (Mus musculus [17]): -40% |
| CC(C)c1cccc(NC(=O)c2ccnc3cc(-c4ccc([C@H]5CC[C@H](CC(=O)O)CC5)cc4)ccc23)c1 | – | – | 23 nM | 0.03 µM·h | Activity (Mus musculus [17]): -76%; Stability (Plasma [19]): 12 h; Stability (Plasma [20]): 12 h; Stability (Plasma [21]): 12 h |
